According to ChEMBL document CHEMBL1148523, “Synthesis and biological evaluation of novel pyridazinone-based alpha4 integrin receptor antagonists” (J Med Chem, 2006):

Tested on: not listed separately
Experiment: Volume of distribution in rat at 3 mg/kg, iv
Format: ADME, organism-based
Set-up: dose 3 mg/kg, route intravenous
Settings: in vivo, read-out: Vdss
Method in brief: (§1)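 Rats were given 3 mg/kg iv or 30 mg/kg by oral gavage (oral vehicle 10% PEG 400 in PBS, pH 7.0-7.5). Heparinized blood was sampled after dosing and the plasma stored at -70 °C. Analysis was by LC-MS-MS with multiple reaction monitoring, using plasma calibration standards of 0.01-10 µM (LOQ 0.01 µM). For ester prodrugs, the parent acid was quantified. AUC was taken after oral dosing and t1/2 after iv dosing.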

Structure (SMILES)	Vd [L/kg]
COc1cnn(C)c(=O)c1-c1ccc(C[C@H](NC(=O)N(C)CC(C)C)C(=O)O)cc1	0.19
COc1cnn(C)c(=O)c1-c1ccc(C[C@H](NC(=O)c2c(Cl)cccc2Cl)C(=O)O)cc1	0.4
COc1cnn(CCO)c(=O)c1-c1ccc(C[C@H](NC(=O)OC(C)(C)C)C(=O)O)cc1	0.11

Target: Integrin alpha-4/beta-1 (Homo sapiens, UniProt P05556+P13612)
Experiment: Inhibition of binding of alpha4beta1 integrin receptor expressed in human Ramos cells to immobilized VCAM1
Format: cell-based
Settings: not given

Chain of Integrin alpha-4/beta-1 (P05556 whole entry, one chain of several): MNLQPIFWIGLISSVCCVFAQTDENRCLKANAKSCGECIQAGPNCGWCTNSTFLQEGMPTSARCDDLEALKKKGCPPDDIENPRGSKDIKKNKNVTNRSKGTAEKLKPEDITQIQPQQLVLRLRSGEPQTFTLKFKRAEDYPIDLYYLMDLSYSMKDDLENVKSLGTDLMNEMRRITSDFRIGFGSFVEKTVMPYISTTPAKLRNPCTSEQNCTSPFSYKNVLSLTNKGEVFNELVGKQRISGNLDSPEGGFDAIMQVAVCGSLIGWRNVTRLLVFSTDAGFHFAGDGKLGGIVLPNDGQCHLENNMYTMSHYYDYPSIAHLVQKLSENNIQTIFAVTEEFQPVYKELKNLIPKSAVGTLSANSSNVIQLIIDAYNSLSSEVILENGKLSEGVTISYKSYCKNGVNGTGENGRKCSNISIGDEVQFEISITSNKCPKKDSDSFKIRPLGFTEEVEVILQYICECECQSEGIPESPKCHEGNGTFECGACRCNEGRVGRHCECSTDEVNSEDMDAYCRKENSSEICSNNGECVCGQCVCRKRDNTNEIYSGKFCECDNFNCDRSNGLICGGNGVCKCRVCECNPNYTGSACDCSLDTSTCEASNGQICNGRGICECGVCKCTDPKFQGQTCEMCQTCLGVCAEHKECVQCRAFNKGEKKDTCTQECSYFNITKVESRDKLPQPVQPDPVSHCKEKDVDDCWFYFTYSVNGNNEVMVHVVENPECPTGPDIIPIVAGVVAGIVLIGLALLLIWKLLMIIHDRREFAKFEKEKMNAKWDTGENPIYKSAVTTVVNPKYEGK

Structure (SMILES)	IC50 [nM]
CCCN(C(=O)N[C@@H](Cc1ccc(-c2c(OC)cnn(C)c2=O)cc1)C(=O)O)c1ccccc1	> 5000
Cn1ncc(OCCN2CCOCC2)c(-c2ccc(C[C@H](NC(=O)c3c(Cl)cccc3Cl)C(=O)O)cc2)c1=O	66
Cn1ncc(N2CCCC2)c(-c2ccc(C[C@H](NC(=O)c3c(Cl)cccc3Cl)C(=O)O)cc2)c1=O	110
COC(=O)N[C@@H](Cc1ccc(-c2c(OC)cnn(C)c2=O)cc1)C(=O)O	> 5000
Cn1ncc(OC(F)F)c(-c2ccc(C[C@H](NC(=O)c3c(Cl)cccc3Cl)C(=O)O)cc2)c1=O	280
COc1cnn(C)c(=O)c1-c1ccc(C[C@H](NC(=O)N(C)CC(C)C)C(=O)O)cc1	1800
Cn1ncc(OC2CCCCC2)c(-c2ccc(C[C@H](NC(=O)c3c(Cl)cccc3Cl)C(=O)O)cc2)c1=O	150
COc1cnn(C)c(=O)c1-c1ccc(C[C@H](NC(=O)OC(C)(C)C)C(=O)O)cc1	> 5000
COc1cnn(C2CCCCC2)c(=O)c1-c1ccc(C[C@H](NC(=O)c2c(Cl)cccc2Cl)C(=O)O)cc1	> 5000
CCOc1cnn(C)c(=O)c1-c1ccc(C[C@H](NC(=O)c2c(Cl)cccc2Cl)C(=O)O)cc1	170
COc1cnn(CCO)c(=O)c1-c1ccc(C[C@H](NC(=O)OC(C)(C)C)C(=O)O)cc1	> 5000
COc1cnn(C)c(=O)c1-c1ccc(C[C@H](NC(=O)N(C)C)C(=O)O)cc1	> 5000
COc1cnn(CCO)c(=O)c1-c1ccc(C[C@H](NC(=O)c2c(Cl)cccc2Cl)C(=O)O)cc1	130
COc1cnnc(O)c1-c1ccc(C[C@H](NC(=O)c2c(Cl)cccc2Cl)C(=O)O)cc1	1000

Tested on: not listed separately
Experiment: Inhibition of adhesion of human HL60 cell to TNF-alpha-stimulated HUVEC cells mediated by ELAM1
Format: functional, cell-based
Settings: not given

Structure (SMILES)	IC50 [nM]
COc1cnn(C)c(=O)c1-c1ccc(C[C@H](NC(=O)c2c(Cl)cccc2Cl)C(=O)O)cc1	< 5

Tested on: not listed separately
Experiment: Half life in rat at 3 mg/kg, iv
Format: ADME, organism-based
Set-up: dose 3 mg/kg, route intravenous
Settings: in vivo
Method in brief: as §1

Structure (SMILES)	half-life [min]
COc1cnn(C)c(=O)c1-c1ccc(C[C@H](NC(=O)N(C)CC(C)C)C(=O)OCCO)cc1	24
COc1cnn(C)c(=O)c1-c1ccc(C[C@H](NC(=O)c2c(Cl)cccc2Cl)C(=O)OCCO)cc1	60
COc1cnn(C)c(=O)c1-c1ccc(C[C@H](NC(=O)N(C)CC(C)C)C(=O)O)cc1	54
COc1cnn(C)c(=O)c1-c1ccc(C[C@H](NC(=O)c2c(Cl)cccc2Cl)C(=O)O)cc1	12
COC(=O)[C@H](Cc1ccc(-c2c(OC)cnn(C)c2=O)cc1)NC(=O)c1c(Cl)cccc1Cl	42
COc1cnn(CCO)c(=O)c1-c1ccc(C[C@H](NC(=O)OC(C)(C)C)C(=O)O)cc1	12
COc1cnn(CCO)c(=O)c1-c1ccc(C[C@H](NC(=O)OC(C)(C)C)C(=O)OCCO)cc1	66

Tested on: not listed separately
Experiment: Clearance in rat at 3 mg/kg, iv
Format: ADME, organism-based
Set-up: dose 3 mg/kg, route intravenous
Settings: in vivo
Method in brief: as §1

Structure (SMILES)	clearance [mL/min/kg]
COc1cnn(C)c(=O)c1-c1ccc(C[C@H](NC(=O)N(C)CC(C)C)C(=O)O)cc1	7.8
COc1cnn(C)c(=O)c1-c1ccc(C[C@H](NC(=O)c2c(Cl)cccc2Cl)C(=O)O)cc1	22
COc1cnn(CCO)c(=O)c1-c1ccc(C[C@H](NC(=O)OC(C)(C)C)C(=O)O)cc1	6

Tested on: not listed separately
Experiment: Inhibition of adhesion of human U937 cell to LPS-stimulated HUVEC cells mediated by ICAM1/VCAM1
Format: functional, cell-based
Settings: not given

Structure (SMILES)	IC50 [nM]
COc1cnn(C)c(=O)c1-c1ccc(C[C@H](NC(=O)c2c(Cl)cccc2Cl)C(=O)O)cc1	14

Tested on: not listed separately
Experiment: AUC in rat at 30 mg/kg, po
Format: ADME, organism-based
Set-up: dose 30 mg/kg, route oral
Settings: plasma
Method in brief: as §1

Structure (SMILES)	AUC [µM·h]
COc1cnn(C)c(=O)c1-c1ccc(C[C@H](NC(=O)N(C)CC(C)C)C(=O)OCCO)cc1	47
COc1cnn(C)c(=O)c1-c1ccc(C[C@H](NC(=O)c2c(Cl)cccc2Cl)C(=O)OCCO)cc1	3.3
COc1cnn(C)c(=O)c1-c1ccc(C[C@H](NC(=O)N(C)CC(C)C)C(=O)O)cc1	5.2
COc1cnn(C)c(=O)c1-c1ccc(C[C@H](NC(=O)c2c(Cl)cccc2Cl)C(=O)O)cc1	0.5
COC(=O)[C@H](Cc1ccc(-c2c(OC)cnn(C)c2=O)cc1)NC(=O)c1c(Cl)cccc1Cl	1.7
COc1cnn(CCO)c(=O)c1-c1ccc(C[C@H](NC(=O)OC(C)(C)C)C(=O)O)cc1	1.6
CCOC(=O)[C@H](Cc1ccc(-c2c(OC)cnn(C)c2=O)cc1)NC(=O)c1c(Cl)cccc1Cl	2.3
COc1cnn(CCO)c(=O)c1-c1ccc(C[C@H](NC(=O)OC(C)(C)C)C(=O)OCCO)cc1	51

Tested on: not listed separately
Experiment: Oral bioavailability in rat at 30 mg/kg, po and 3 mg/kg, iv
Format: ADME, organism-based
Settings: in vivo
Method in brief: as §1

Structure (SMILES)	bioavailability [%]
COc1cnn(C)c(=O)c1-c1ccc(C[C@H](NC(=O)N(C)CC(C)C)C(=O)OCCO)cc1	14
COc1cnn(C)c(=O)c1-c1ccc(C[C@H](NC(=O)c2c(Cl)cccc2Cl)C(=O)OCCO)cc1	7
COc1cnn(C)c(=O)c1-c1ccc(C[C@H](NC(=O)N(C)CC(C)C)C(=O)O)cc1	3
COc1cnn(C)c(=O)c1-c1ccc(C[C@H](NC(=O)c2c(Cl)cccc2Cl)C(=O)O)cc1	1
COC(=O)[C@H](Cc1ccc(-c2c(OC)cnn(C)c2=O)cc1)NC(=O)c1c(Cl)cccc1Cl	8
COc1cnn(CCO)c(=O)c1-c1ccc(C[C@H](NC(=O)OC(C)(C)C)C(=O)O)cc1	1
CCOC(=O)[C@H](Cc1ccc(-c2c(OC)cnn(C)c2=O)cc1)NC(=O)c1c(Cl)cccc1Cl	4
COc1cnn(CCO)c(=O)c1-c1ccc(C[C@H](NC(=O)OC(C)(C)C)C(=O)OCCO)cc1	31

Target: T1, Integrin alpha-4/beta-7 (Homo sapiens, UniProt P13612+P26010)
T1 sequence (P13612 whole entry): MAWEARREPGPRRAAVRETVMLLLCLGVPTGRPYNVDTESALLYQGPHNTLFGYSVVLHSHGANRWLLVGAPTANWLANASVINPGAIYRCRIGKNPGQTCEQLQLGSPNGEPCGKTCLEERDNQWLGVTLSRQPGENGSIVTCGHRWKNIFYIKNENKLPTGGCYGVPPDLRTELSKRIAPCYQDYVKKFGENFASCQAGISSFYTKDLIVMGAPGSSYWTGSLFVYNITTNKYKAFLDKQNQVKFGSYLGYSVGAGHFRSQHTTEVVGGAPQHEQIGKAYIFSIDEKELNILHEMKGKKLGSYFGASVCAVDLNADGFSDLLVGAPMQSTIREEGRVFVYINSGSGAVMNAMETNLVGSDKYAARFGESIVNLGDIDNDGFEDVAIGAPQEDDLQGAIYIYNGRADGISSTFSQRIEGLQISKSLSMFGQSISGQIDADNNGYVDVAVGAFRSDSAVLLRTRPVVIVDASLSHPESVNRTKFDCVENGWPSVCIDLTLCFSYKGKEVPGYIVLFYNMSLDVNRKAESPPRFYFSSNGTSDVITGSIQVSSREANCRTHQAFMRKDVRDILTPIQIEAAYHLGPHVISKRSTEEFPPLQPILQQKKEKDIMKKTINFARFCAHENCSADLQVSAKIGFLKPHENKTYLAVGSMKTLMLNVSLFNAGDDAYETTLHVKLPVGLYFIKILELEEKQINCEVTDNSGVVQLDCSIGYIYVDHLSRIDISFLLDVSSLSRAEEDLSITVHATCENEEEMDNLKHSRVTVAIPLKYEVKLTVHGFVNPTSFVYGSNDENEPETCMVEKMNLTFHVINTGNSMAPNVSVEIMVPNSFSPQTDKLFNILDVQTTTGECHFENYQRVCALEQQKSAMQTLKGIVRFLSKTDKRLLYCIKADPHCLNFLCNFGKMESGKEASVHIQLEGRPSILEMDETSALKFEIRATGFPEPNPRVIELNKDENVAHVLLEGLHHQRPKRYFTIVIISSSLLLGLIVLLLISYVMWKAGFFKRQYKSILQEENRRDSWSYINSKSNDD
T1 sequence (P26010 whole entry): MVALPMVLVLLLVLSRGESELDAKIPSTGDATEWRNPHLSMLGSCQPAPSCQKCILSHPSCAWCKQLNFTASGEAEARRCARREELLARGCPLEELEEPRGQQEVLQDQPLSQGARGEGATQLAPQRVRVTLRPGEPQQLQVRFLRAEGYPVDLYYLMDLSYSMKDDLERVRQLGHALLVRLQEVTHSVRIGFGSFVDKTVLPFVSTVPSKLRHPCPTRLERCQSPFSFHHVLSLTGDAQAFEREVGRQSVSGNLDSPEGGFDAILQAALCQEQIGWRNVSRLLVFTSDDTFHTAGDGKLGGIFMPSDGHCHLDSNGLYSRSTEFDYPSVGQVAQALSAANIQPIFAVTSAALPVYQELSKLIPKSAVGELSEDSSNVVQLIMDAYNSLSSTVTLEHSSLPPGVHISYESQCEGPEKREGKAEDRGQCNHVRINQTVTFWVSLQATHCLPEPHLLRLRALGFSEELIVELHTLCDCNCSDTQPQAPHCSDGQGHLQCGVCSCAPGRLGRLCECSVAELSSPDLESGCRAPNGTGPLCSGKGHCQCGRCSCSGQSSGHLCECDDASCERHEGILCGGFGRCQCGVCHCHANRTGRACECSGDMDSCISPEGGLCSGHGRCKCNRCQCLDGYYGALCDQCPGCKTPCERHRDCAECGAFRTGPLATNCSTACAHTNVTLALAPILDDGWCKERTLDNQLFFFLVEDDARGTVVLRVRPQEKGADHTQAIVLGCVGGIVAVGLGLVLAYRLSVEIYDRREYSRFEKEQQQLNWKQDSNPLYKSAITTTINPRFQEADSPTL
Experiment: Inhibition of binding of alpha-4-beta-7 integrin receptor expressed in human K562 cells to immobilized MAdCAM1
Format: cell-based
Settings: not given

Structure (SMILES)	IC50 [nM]
Cn1ncc(OC(F)F)c(-c2ccc(C[C@H](NC(=O)c3c(Cl)cccc3Cl)C(=O)O)cc2)c1=O	8
COc1cnn(C2CCCCC2)c(=O)c1-c1ccc(C[C@H](NC(=O)c2c(Cl)cccc2Cl)C(=O)O)cc1	330
COc1cnn(Cc2ccccc2)c(=O)c1-c1ccc(C[C@H](NC(=O)c2c(Cl)cccc2Cl)C(=O)O)cc1	100
CCOc1cnn(C)c(=O)c1-c1ccc(C[C@H](NC(=O)c2c(Cl)cccc2Cl)C(=O)O)cc1	2
COc1cnn(CCO)c(=O)c1-c1ccc(C[C@H](NC(=O)OC(C)(C)C)C(=O)O)cc1	110
COc1cnn(C)c(=O)c1-c1ccc(C[C@H](NC(=O)N(C)C)C(=O)O)cc1	1500
Cn1ncc(O)c(-c2ccc(C[C@H](NC(=O)c3c(Cl)cccc3Cl)C(=O)O)cc2)c1=O	49

Tested on: Mus musculus
Experiment: Inhibition of DSS-induced colitis in mouse at 60 mg/kg, po after 7 days
Format: functional
Settings: 168 h
Method in brief: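 Female Balb/c mice, 11-14 weeks old (n = 10/group), drank 5% DSS in tap water ad libitum for 7 days, freshly changed daily. Oral gavage at 60 mg/kg in 10% PEG 400 in D5W, or vehicle alone, began on the day of induction and continued twice daily for 7 days. Colons were then dissected. The macroscopic score combined colon shrinkage, stool consistency and colon damage.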

Structure (SMILES)	inhibition in vivo at 60 mg/kg [%]
COc1cnn(CCO)c(=O)c1-c1ccc(C[C@H](NC(=O)OC(C)(C)C)C(=O)OCCO)cc1	54

Tested on: not listed separately
Experiment: Inhibition of adhesion of human Ramos cell to TNF-alpha-stimulated HUVEC cells mediated by VCAM1
Format: functional, cell-based
Settings: not given

Structure (SMILES)	IC50 [nM]
COc1cnn(C)c(=O)c1-c1ccc(C[C@H](NC(=O)c2c(Cl)cccc2Cl)C(=O)O)cc1	43
